Measured values published in ChEMBL document CHEMBL1926589, “2-Anilinonicotinyl linked 2-aminobenzothiazoles and [1,2,4]triazolo[1,5-b] [1,2,4]benzothiadiazine conjugates as potential mitochondrial apoptotic inducers” (Bioorg Med Chem, 2011).
Active and inactive are the calls of the source. The calls are words filed in the database; no cut-off is given here.

Experiments:
IMR-32 = assay: Growth inhibition of human IMR32 cells at 10 uM by sulforhodamine B assay; assay type: functional; details: read-out: GI
Outline: (§1)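 Single-dose 10 µM screen by sulforhodamine B assay, reported as percent inhibition of cell proliferation. Cells grown in medium with 10% heat-inactivated FBS at 37 °C, 5% CO2, and treated at about 70% confluence or in log phase. Compounds dissolved in DMSO; controls received vehicle (<0.5% v/v).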

SK-N-SH = assay: Growth inhibition of human SK-N-SH cells at 10 uM by sulforhodamine B assay; assay type: functional; details: read-out: GI; outline: as §1
SiHa [1] = assay: Growth inhibition of human SiHa cells at 10 uM by sulforhodamine B assay; assay type: functional; details: read-out: GI; outline: as §1
SW-620 = assay: Growth inhibition of human SW620 cells at 10 uM by sulforhodamine B assay; assay type: functional; details: read-out: GI; outline: as §1
HCT-15 = assay: Growth inhibition of human HCT15 cells at 10 uM by sulforhodamine B assay; assay type: functional; details: read-out: GI; outline: as §1
[2] = Growth inhibition of human 502713 cells at 10 uM by sulforhodamine B assay; assay type: functional; details: read-out: GI; outline: as §1
DU-145 = assay: Growth inhibition of human DU145 cells at 10 uM by sulforhodamine B assay; assay type: functional; details: read-out: GI; outline: as §1
A549 = assay: Growth inhibition of human A549 cells at 10 uM by sulforhodamine B assay; assay type: functional; details: read-out: GI; outline: as §1
HEp-2 = assay: Growth inhibition of human Hep2 cells at 10 uM by sulforhodamine B assay; assay type: functional; details: read-out: GI; outline: as §1
OVCAR-5 = assay: Growth inhibition of human OVCAR5 cells at 10 uM by sulforhodamine B assay; assay type: functional; details: read-out: GI; outline: as §1
HL-60 [3] = assay: Induction of apoptosis in human HL60 cells assessed as early apoptotic cells at 1 uM after 24 hrs using Annexin V-FITC and propidium iodide staining by flow cytometry relative to control; assay type: functional
Outline: (§2)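 HL-60 cells (1 x 10^5 per 1.5 mL) treated 24 h, washed twice in PBS and stained in binding buffer with annexin V-FITC and PI. Flow cytometry with FITC in FL-1 (530 nm) and PI in FL-2 (585 nm), using quadrant statistics: lower right taken as apoptotic, upper right as post-apoptotic necrotic. Representative of three independent experiments.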

HL-60 [4] = assay: Induction of apoptosis in human HL60 cells assessed as non-viable necrotic cells at 1 uM after 24 hrs using Annexin V-FITC and propidium iodide staining by flow cytometry relative to control; assay type: functional; outline: as §2
HL-60 [5] = assay: Induction of apoptosis in human HL60 cells assessed as late apoptotic cells at 1 uM after 24 hrs using Annexin V-FITC and propidium iodide staining by flow cytometry relative to control; assay type: functional; outline: as §2
HL-60 [6] = assay: Induction of apoptosis in human HL60 cells assessed as caspase3 activation using DEVD-AFC as substrate at 1 uM after 24 hrs by fluorimetry relative to control; assay type: functional
Outline: (§3)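 HL-60 cells (2 x 10^6) treated 24 h, washed and lysed. Caspase-3, -8 and -9 activities in lysates measured fluorometrically with a commercial caspase fluorescent assay kit. Two independent experiments, each in duplicate.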

HL-60 [7] = assay: Induction of apoptosis in human HL60 cells assessed as caspase8 activation using IETD-AFC as substrate at 1 uM after 24 hrs by fluorimetry relative to control; assay type: functional; outline: as §3
HL-60 [8] = assay: Induction of apoptosis in human HL60 cells assessed as caspase9 activation using LEHD-AMC as substrate at 1 uM after 24 hrs by fluorimetry relative to control; assay type: functional; outline: as §3
HL-60 [9] = assay: Induction of apoptosis in human HL60 cells assessed as DNA ladder formation at 1 uM after 24 hrs by agarose gel electrophoresis; assay type: functional, cell-based
Outline: (§4)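 Cells treated 24 h, then 2 x 10^6 cells lysed (Triton X-100 buffer, pH 8.0) with RNase at 37 °C for 90 min and proteinase-K at 50 °C for 1 h. DNA phenol/chloroform-extracted and ethanol-precipitated, then run on 1.8% agarose at 50 V for 1.5 h in TAE. Ladders viewed under UV.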

HL-60 [10] = assay: Induction of apoptosis in human HL60 cells assessed as DNA ladder formation at 10 uM after 24 hrs by agarose gel electrophoresis; assay type: functional, cell-based; outline: as §4
SiHa [11] = assay: Induction of apoptosis in human SiHa cells assessed as DNA ladder formation at 10 uM after 24 hrs by agarose gel electrophoresis; assay type: functional, cell-based; outline: as §4
HeLa = assay: Induction of apoptosis in human HeLa cells assessed as DNA ladder formation at 10 uM after 24 hrs by agarose gel electrophoresis; assay type: functional, cell-based; outline: as §4
HL-60 [12] = assay: Cell cycle arrest in human HL60 cells assessed as accumulation at sub-G0 phase measuring DNA damage at 1 uM after 24 hrs using propidium iodide staining by flow cytometry (reference value: 1%); assay type: functional
Outline: (§5)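 HL-60 cells (1 x 10^5 per 1.5 mL) treated 24 h, then fixed in 70% cold ethanol at −20 °C overnight. RNase digestion (400 µg/ml) at 37 °C for 45 min, then propidium iodide (10 µg/ml) for 30 min. Flow cytometry on 10,000 events, FL2-A vs FL2-W, with doublet discrimination. Sub-G0 (hypodiploid) peak taken as apoptotic cells. Mean ± SD of three independent experiments.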

HL-60 [13] = assay: Cell cycle arrest in human HL60 cells assessed as accumulation at G1 phase at 1 uM after 24 hrs using propidium iodide staining by flow cytometry; assay type: functional, cell-based; outline: as §5
HL-60 [14] = assay: Cell cycle arrest in human HL60 cells assessed as accumulation at S phase at 1 uM after 24 hrs using propidium iodide staining by flow cytometry; assay type: functional, cell-based; outline: as §5
HL-60 [15] = assay: Cell cycle arrest in human HL60 cells assessed as accumulation at G2/M phase at 1 uM after 24 hrs using propidium iodide staining by flow cytometry; assay type: functional, cell-based; outline: as §5
HL-60 [16] = assay: Induction of apoptosis in human HL60 cells assessed as increase of reactive oxygen species level at 1 uM after 24 hrs using DCFH-DA fluorescent dye based flow cytometric analysis relative to control; assay type: functional
Outline: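 HL-60 cells (1 x 10^5 per 1.5 mL) treated 24 h, then loaded with 10 µM H2DCFDA for 30 min at 37 °C. Washed twice in PBS and read in FL-1 (530 nm). Percentage of DCF-positive cells determined; mean ± SD of three experiments.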

HL-60 [17] = assay: Induction of NO production in human HL60 cells at 1 uM after 24 hrs using DAF-2DA fluorescent dye based flow cytometric analysis; assay type: functional, cell-based
Outline: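 HL-60 cells (1 x 10^5 per 1.5 mL) preloaded 30 min with 10 µM DAF-2-DA before treatment. After 24 h exposure, cells were washed and read by flow cytometry in FL-1 as NO-positive population. Mean ± SD of three independent experiments.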

HL-60 [18] = assay: Induction of apoptosis in human HL60 cells assessed as decrease in mitochondrial membrane potential at 1 uM after 24 hrs using rhodamine 123 staining by flow cytometry; assay type: functional
Outline: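 HL-60 cells (1 x 10^5 per 1.5 mL) treated 24 h, then stained with rhodamine-123 (5 µg/mL final) for 1 h. Washed, and propidium iodide (5 µg/mL) added just before reading. FL-1 fluorescence from 10,000 events; percentage of low Rh-123 cells taken as loss of membrane potential. Mean ± SD, n=3.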

HL-60 [19] = assay: Inhibition of NF-kappaB expression in human HL60 cells at 1 uM after 24 hrs by Western blotting; assay type: functional, cell-based
Outline: (§6)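 HL-60 cells treated 24 h and lysed in RIPA buffer on ice; protein measured by Bradford against a BSA standard. 50 µg resolved by SDS-PAGE and transferred to PVDF, blocked in 5% milk/TBST, then primary antibodies 1:1000 for 2 h and HRP secondary 1:1000 for 1 h. ECL detection with β-actin as loading control; bands quantified by densitometry.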

HL-60 [20] = assay: Inhibition of survivin expression in human HL60 cells at 1 uM after 24 hrs by Western blotting; assay type: functional, cell-based; outline: as §6
HL-60 [21] = assay: Induction of apoptosis in human HL60 cells assessed as PARP cleavage at 1 uM after 24 hrs by Western blotting; assay type: functional, cell-based; outline: as §6
HL-60 [22] = assay: Inhibition of Bcl-2 expression in human HL60 cells at 1 uM after 24 hrs by Western blotting; assay type: functional, cell-based; outline: as §6
HL-60 [23] = assay: Growth inhibition of human HL60 cells after 48 hrs by MTT assay; assay type: functional, cell-based; details: HL-60, 48 h
SiHa [24] = assay: Growth inhibition of human SiHa cells after 48 hrs by MTT assay; assay type: functional, cell-based
CV-1 = assay: Growth inhibition of african green monkey CV1 cells after 48 hrs by MTT assay; assay type: cell-based; details: Chlorocebus aethiops, CV-1, 48 h
[25] = Therapeutic ratio of IC50 for african green monkey CV1 cells to IC50 for human HL60 cells; assay type: ADME, cell-based, HL-60; details: CV1 cells and HL60 cells, read-out: Ratio IC50

SMILES | inhibition of growth at 10 µM (IMR-32) | inhibition of growth at 10 µM (SK-N-SH) | inhibition of growth at 10 µM (SiHa [1]) | inhibition of growth at 10 µM (SW-620) | inhibition of growth at 10 µM (HCT-15) | inhibition of growth at 10 µM [2] | inhibition of growth at 10 µM (DU-145) | inhibition of growth at 10 µM (A549) | inhibition of growth at 10 µM (HEp-2) | inhibition of growth at 10 µM (OVCAR-5) | Activity (HL-60 [3]) | Activity (HL-60 [4]) | Activity (HL-60 [5]) | Activity (HL-60 [6]) | Activity (HL-60 [7]) | Activity (HL-60 [8]) | Activity (HL-60 [9]) | Activity (HL-60 [10]) | Activity (SiHa [11]) | Activity (HeLa) | further results
O=C(Nc1nc2ccc([N+](=O)[O-])cc2s1)c1cccnc1Nc1ccc(Cl)cc1Cl | 48% | 50% | 35% | 61% | 75% | 2% | 39% | 19% | 14% | 0% | 9% | 40% | 5% | inactive | inactive | inactive | Active | Active | inactive | inactive | Activity (HL-60 [12]): 25%; Activity (HL-60 [13]): inactive; Activity (HL-60 [14]): inactive; Activity (HL-60 [15]): inactive; Activity (HL-60 [16]): inactive; Activity (HL-60 [17]): inactive; Activity (HL-60 [18]): Active; inhibition (HL-60 [19]): inactive; inhibition (HL-60 [20]): Active; Activity (HL-60 [21]): Active; inhibition (HL-60 [22]): inactive
CN1c2ccccc2S(=O)(=O)n2nc(-c3cccnc3Nc3ccc(Cl)cc3Cl)nc21 | 47% | 16% | 13% | 62% | 27% | 49% | 11% | 15% | 0% | 23% | 7% | 13% | 3% | inactive | inactive | inactive | Active | Active | inactive | inactive | IC50 (HL-60 [23]): 0.64 µM; IC50 (SiHa [24]): > 50 µM; IC50 (CV-1): > 100 µM; selectivity ratio [25]: > 156; Activity (HL-60 [12]): 20%; Activity (HL-60 [13]): inactive; Activity (HL-60 [14]): inactive; Activity (HL-60 [15]): inactive; Activity (HL-60 [16]): inactive; Activity (HL-60 [17]): inactive; inhibition (HL-60 [19]): inactive; inhibition (HL-60 [20]): Active; Activity (HL-60 [21]): Active; inhibition (HL-60 [22]): inactive
O=C(Nc1nc2ccc([N+](=O)[O-])cc2s1)c1cccnc1Nc1ccccc1 | 45% | 48% | 53% | 65% | 66% | 63% | 52% | 31% | 26% | 50% | 13% | 42% | 7% | inactive | inactive | inactive | Active | Active | inactive | inactive | IC50 (HL-60 [23]): 0.58 µM; IC50 (SiHa [24]): 28 µM; IC50 (CV-1): 70 µM; selectivity ratio [25]: 120; Activity (HL-60 [12]): 24%; Activity (HL-60 [13]): inactive; Activity (HL-60 [14]): inactive; Activity (HL-60 [15]): inactive; Activity (HL-60 [16]): 31%; Activity (HL-60 [17]): inactive; Activity (HL-60 [18]): Active; inhibition (HL-60 [19]): inactive; Activity (HL-60 [21]): Active; inhibition (HL-60 [22]): inactive
